The source made the active and inactive calls. The rule behind the calls is not given here.
How the values were obtained:
Aspergillus flavus = test: Antifungal activity against Aspergillus flavus AIIMS isolate at 30 ug/ml by cup-plate agar diffusion method; type: functional; conditions: for zone of inhibition at 30 µg/mL: read-out: DIZ
Procedure, shortened: (§1)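 Cup-plate agar diffusion assay against the fungal strains, with amphotericin B as the reference standard.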

Bacillus subtilis [1] = test: Antibacterial activity against Bacillus subtilis MTCC 121 at 100 ug/ml after 24 hrs; type: functional, organism-based
Procedure, shortened: (§2)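 Organisms grown overnight at 37 °C in buffered glucose broth. A loopful (5 mm diameter) was added to buffered glucose broth containing the test compound and incubated at 37 °C for 24 h. Growth was scored against the untreated control as total inhibition, poor, medium or confluent growth.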

Bacillus subtilis [2] = test: Antibacterial activity against Bacillus subtilis MTCC 121 at 200 ug/ml after 24 hrs; type: functional, organism-based; procedure, shortened: as §2
Escherichia coli [3] = test: Antibacterial activity against Escherichia coli ATCC 25922 at 500 ug/ml after 24 hrs; type: functional, organism-based; procedure, shortened: as §2
Bacillus subtilis [4] = test: Antibacterial activity against Bacillus subtilis MTCC 121 at 500 ug/ml after 24 hrs; type: functional, organism-based; procedure, shortened: as §2
Bacillus subtilis [5] = test: Antibacterial activity against Bacillus subtilis MTCC 121 at 1 ug/ml after 24 hrs; type: functional, organism-based; procedure, shortened: as §2
Candida albicans = test: Antifungal activity against Candida albicans MTCC 1637 at 30 ug/ml by cup-plate agar diffusion method; type: functional; conditions: for zone of inhibition at 30 µg/mL: read-out: DIZ; procedure, shortened: as §1
Bacillus subtilis [6] = test: Antibacterial activity against Bacillus subtilis MTCC 121 after 24 hrs; type: functional
Escherichia coli [7] = test: Antibacterial activity against Escherichia coli ATCC 25922 at 200 ug/ml after 24 hrs; type: functional, organism-based; procedure, shortened: as §2
Escherichia coli [8] = test: Antibacterial activity against Escherichia coli ATCC 25922 at 10 ug/ml after 24 hrs; type: functional, organism-based; procedure, shortened: as §2
Aspergillus niger = test: Antifungal activity against Aspergillus niger AIIMS isolate at 30 ug/ml by cup-plate agar diffusion method; type: functional; conditions: for zone of inhibition at 30 µg/mL: read-out: DIZ; procedure, shortened: as §1
Bacillus subtilis [9] = test: Antibacterial activity against Bacillus subtilis MTCC 121 at 10 ug/ml after 24 hrs; type: functional, organism-based; procedure, shortened: as §2
Escherichia coli [10] = test: Antibacterial activity against Escherichia coli ATCC 25922 at 1 ug/ml after 24 hrs; type: functional, organism-based; procedure, shortened: as §2
Escherichia coli [11] = test: Antibacterial activity against Escherichia coli ATCC 25922 after 24 hrs; type: functional
Escherichia coli [12] = test: Antibacterial activity against Escherichia coli ATCC 25922 at 100 ug/ml after 24 hrs; type: functional, organism-based; procedure, shortened: as §2

| SMILES | MIC (Bacillus subtilis [6]) | MIC (Escherichia coli [11]) | zone of inhibition at 30 µg/mL (Aspergillus flavus) | inhibition (Bacillus subtilis [1]) | inhibition (Bacillus subtilis [2]) | inhibition (Escherichia coli [3]) | Activity (Bacillus subtilis [4]) | inhibition (Bacillus subtilis [5]) | zone of inhibition at 30 µg/mL (Candida albicans) | inhibition (Escherichia coli [7]) | inhibition (Escherichia coli [8]) | zone of inhibition at 30 µg/mL (Aspergillus niger) | inhibition (Bacillus subtilis [9]) | inhibition (Escherichia coli [10]) | inhibition (Escherichia coli [12]) | diameter of the inhibition zone (DIZ) (Aspergillus flavus) | diameter of the inhibition zone (DIZ) (Candida albicans) | diameter of the inhibition zone (DIZ) (Aspergillus niger) | Activity (Bacillus subtilis [2]) | Activity (Bacillus subtilis [6]) |
| --- | --- | --- | --- | --- | --- | --- | --- | --- | --- | --- | --- | --- | --- | --- | --- | --- | --- | --- | --- | --- |
| Cc1cccc(/C=N/c2nnc(Cn3c(C)nc4ccccc43)s2)c1 |  | inactive |  | inactive |  | inactive | inactive | inactive |  | inactive | inactive |  | inactive | inactive | inactive | inactive | inactive | inactive | inactive | inactive |
| Cc1nc2ccccc2n1Cc1nnc(/N=C/c2cccc(O)c2)s1 | inactive | inactive | 10 mm | inactive | inactive | inactive | inactive | inactive | 22 mm | inactive | inactive | 10 mm | inactive | inactive | inactive |  |  |  |  |  |
| COc1ccccc1/C=N/c1nnc(Cn2c(C)nc3ccccc32)s1 | inactive | inactive | 16 mm | inactive | inactive | inactive | inactive | inactive | 10 mm | inactive | inactive | 16 mm | inactive | inactive | inactive |  |  |  |  |  |

More lines, main results first:

| MIC (Bacillus subtilis [6]) | MIC (Escherichia coli [11]) | SMILES | zone of inhibition at 30 µg/mL (Aspergillus flavus) | inhibition (Bacillus subtilis [1]) | inhibition (Bacillus subtilis [2]) | inhibition (Escherichia coli [3]) | Activity (Bacillus subtilis [4]) | inhibition (Bacillus subtilis [5]) | zone of inhibition at 30 µg/mL (Candida albicans) | inhibition (Escherichia coli [7]) | inhibition (Escherichia coli [8]) | zone of inhibition at 30 µg/mL (Aspergillus niger) | inhibition (Bacillus subtilis [9]) | inhibition (Escherichia coli [10]) | inhibition (Escherichia coli [12]) | diameter of the inhibition zone (DIZ) (Aspergillus flavus) | diameter of the inhibition zone (DIZ) (Candida albicans) | diameter of the inhibition zone (DIZ) (Aspergillus niger) | Activity (Bacillus subtilis [2]) | Activity (Bacillus subtilis [6]) |
| --- | --- | --- | --- | --- | --- | --- | --- | --- | --- | --- | --- | --- | --- | --- | --- | --- | --- | --- | --- | --- |
| inactive | inactive | Cc1nc2ccccc2n1Cc1nnc(/N=C/c2ccc(Cl)cc2)s1 | < 10 mm | inactive | inactive | inactive | inactive | inactive | 10 mm | inactive | inactive | 10 mm | inactive | inactive | inactive |  |  |  |  |  |
| inactive | inactive | Cc1nc2ccccc2n1Cc1nnc(N2C(=O)C(Cl)C2c2ccc(Cl)cc2)s1 (stereo not given) |  | inactive | inactive | inactive | inactive | inactive |  | inactive | inactive |  | inactive | inactive | inactive | inactive | inactive | inactive |  |  |
| inactive | inactive | COc1ccccc1C1C(Cl)C(=O)N1c1nnc(Cn2c(C)nc3ccccc32)s1 (stereo not given) | < 10 mm | inactive | inactive | inactive | inactive | inactive | < 10 mm | inactive | inactive | < 10 mm | inactive | inactive | inactive |  |  |  |  |  |

Reference: ChEMBL document CHEMBL1158335, “Synthesis and evaluation of some new benzimidazole derivatives as potential antimicrobial agents” (2009)
